Results on 2 substances are retold here after paper PMC6500479 (Journal of controlled release : official journal of the …, 2019).

One data set relates to macrophages. Particulars: ref [22]; cited from earlier work.
Data set [1] deals with 4T1 mouse mammary carcinoma. Kind of data set: In vivo homing to 4T1 orthotopic breast tumors. Particulars: 5 min, 15 min or 1 h after IV injection, IF. In a few lines: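 4T1 tumors came from 1 × 10⁶ cells in 100 μL PBS injected into the mammary fat pad of female BALB/c mice. FAM-labelled test peptide was given IV, 100 μL of 1 mg/mL in PBS, and circulated 5 min, 15 min or 1 h before PBS perfusion. Fixed frozen sections were blocked in 1% BSA/0.1% Triton X-100 for 1 h at RT. Primaries (1:200) ran overnight at 4 °C, secondaries (1:200) 1 h at RT, with anti-CD31 for vessels. DAPI mounting, confocal imaging.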

In data set [2] the test system is bovine serum albumin (BSA). Kind of data set: Binding to control protein BSA.

Bridges are numbered along the chain shown (N, C = ends). Where no end group is shown, it is not given here. FAM = carboxyfluorescein; Ahx = NCCCCCC(=O)O

Consider “Biotinylated CRV: Biotinylated CRV (CRVLRSGSC; disulfide 1-9; also: biotin, position not given here)”, for which the “Inhibition of FAM-CRV binding to macrophages” value with macrophages is on record as “inhibits the binding of FAM-CRV to macrophages”.
Take “GGSGGSKG ({FAM-Ahx}-GGSGGSKG-OH) [FAM-GGS]”: the “Accumulation in tumors over time” value in data set [1] was “little accumulation in tumors”. For the same substance, the “Binding to BSA” value in data set [2] was “neither peptide bound”.
